TRPC4 potent: TRPC4 (mouse) allosteric potentiation | B-score at 10 µM | HEK293 TRPC4beta/mu-opioid, DAMGO EC20, Fluo-4 Ca2+ flux; stronger effect = higher value | AID 2227 | actives 0.42% (n = 310,000) | Q9QUQ5;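 active means B-score of calcium response area above 5 SD of library B-scores, with initial fluorescence ratio within 5 SD of library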
TRPC4 inh: blocks the mouse TRPC4 cation channel; HEK293 TRPC4beta/mu-opioid, DAMGO-evoked Fluo4 calcium flux; stronger effect = lower value; B-score at 10 µM; Q9QUQ5; actives 0.39% (n = 300,000);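 active means B-score over 3 SD under the library average, no early fluorescence shift, positive overall ratio signal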
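Material: HEK293 cells with stable TRPC4beta plus mu-opioid receptor expression / Probe or stimulus: DAMGO in two steps, submaximal then maximal / Compound: single concentration per test compound / Technique: kinetic Fluo4 fluorescence imaging of calcium influx / Read-out: per-well B score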
TRPC4 agonist: opens the mouse TRPC4 cation channel; Q9QUQ5; HEK293 TRPC4beta/mu-opioid, Fluo4 calcium fluorescence; stronger effect = higher value; B-score at 10 µM; actives 0.49% (n = 310,000);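 active means B-score above 5 SD of library B-scores, and initial fluorescence ratio not above library mean plus 5 SD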;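 further: positive B-score marks a calcium rise read as TRPC4 activation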
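Technique: kinetic Fluo4 calcium fluorescence; Test system: TRPC4beta and mu-opioid receptor HEK293 stable cells; Measure: B-scored integrated calcium fluorescence ratio; Benchmarks: low control buffer alone, high control maximal DAMGO; Schedule: 45 min room-temperature Fluo4 loading, 110 s read.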
TRPC6 inh: mouse TRPC6 channel inhibition | Q61143 | HEK293-TRPC6, membrane potential dye, ACh-evoked depolarization; stronger effect = lower value | B-score at 10 µM | actives 1.1% (n = 310,000);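 active means B-score under library mean minus 3 SD, initial fluorescence not abnormally high, positive integrated signal ratio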;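 further: B-score derived from integrated fluorescence ratio over the kinetic read; more negative B-score means stronger inhibition of depolarization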
Target sequence (Q61143 whole entry, looked up): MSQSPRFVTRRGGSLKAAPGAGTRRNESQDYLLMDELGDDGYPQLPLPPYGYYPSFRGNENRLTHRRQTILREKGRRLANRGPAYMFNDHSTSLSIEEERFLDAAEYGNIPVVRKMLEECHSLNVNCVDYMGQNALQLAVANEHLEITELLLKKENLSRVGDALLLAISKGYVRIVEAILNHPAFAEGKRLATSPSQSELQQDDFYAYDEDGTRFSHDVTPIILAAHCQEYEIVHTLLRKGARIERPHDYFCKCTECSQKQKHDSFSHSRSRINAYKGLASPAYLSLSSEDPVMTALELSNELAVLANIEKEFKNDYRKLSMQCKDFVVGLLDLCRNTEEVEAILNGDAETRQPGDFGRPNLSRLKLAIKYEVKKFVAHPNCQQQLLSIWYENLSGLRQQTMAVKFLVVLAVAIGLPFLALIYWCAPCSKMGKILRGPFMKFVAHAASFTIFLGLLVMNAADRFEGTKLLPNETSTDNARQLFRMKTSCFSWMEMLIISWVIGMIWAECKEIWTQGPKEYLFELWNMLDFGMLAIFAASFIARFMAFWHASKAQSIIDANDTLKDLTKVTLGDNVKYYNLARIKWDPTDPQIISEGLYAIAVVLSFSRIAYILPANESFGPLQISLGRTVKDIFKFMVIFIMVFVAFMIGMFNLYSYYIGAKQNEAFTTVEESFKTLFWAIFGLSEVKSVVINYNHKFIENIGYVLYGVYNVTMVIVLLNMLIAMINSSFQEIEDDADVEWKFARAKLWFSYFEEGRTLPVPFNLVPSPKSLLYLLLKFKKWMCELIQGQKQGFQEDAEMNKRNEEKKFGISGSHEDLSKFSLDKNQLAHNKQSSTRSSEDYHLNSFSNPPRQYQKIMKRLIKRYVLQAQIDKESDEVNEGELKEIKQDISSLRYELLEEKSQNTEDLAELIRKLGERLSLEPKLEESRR
TRPC6 act: activators of mouse TRPC6 channel; Q61143; HEK293-TRPC6 membrane potential dye fluorescence; stronger effect = higher value; B-score at 10 µM; actives 0.13% (n = 310,000);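 active means B-score of the integrated fluorescence ratio above library mean plus 3 SD, and starting fluorescence ratio within library mean plus 5 SD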;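 further: higher score means more depolarization so channel activation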
Each line names hits and unclear results; the compound was inactive in the other large screens. Shown are actives, neighbours in structure and some others; about 2.3% of the full set was active somewhere.

Cc1cc(C)cc(OCC(=O)OCC(=O)NC2CCCCCCC2)c1	none
S=C(Nc1ccc(Oc2ccccc2)cc1)N1CCOCC1	none
Cc1c(Cl)cccc1N=C(N)N=C(N)N	TRPC4 agonist 51
O=C(NCCN1CCCC1)c1ccc2c(c1)N(Cc1cccc(Cl)c1)C(=O)c1ccccc1S2(=O)=O	none
Cc1cccc(OCCCCc2c(C)n[nH]c2C)c1C	TRPC4 inh -8
CCOC(=O)c1cnc(-n2nc(C)cc2C)nc1NC1CCCCC1	TRPC4 potent 18
Cc1nc(-c2ccccc2)sc1C(=O)O	none
COc1c(C)cc(C(=O)C2CCCN(Cc3cccc4nccnc34)C2)cc1C (stereo not given)	TRPC4 agonist 110
CCOC(=O)c1ccc(NC(=S)NCCc2ccc(OC)c(OC)c2)cc1	none
C=CCC1(N(C(C)=O)c2ccccc2)CCCCC1	none
CC1CCCCC1NC(=O)c1cc2ccccc2o1 (stereo not given)	TRPC4 potent 30
CN1CCCCC1CCN1c2ccccc2Sc2ccc(S(C)=O)cc21 (stereo not given)	TRPC6 inh -7.5
O=C(Nc1ccc(C(=O)N2CCCC2)cc1)c1ccc(F)cc1Cl	none
Cc1cc(C)nc(SCC(=O)Nc2nonc2N)n1	none
O=C(O)CCN1C(=O)/C(=C/c2ccc(-c3nc4ccccc4s3)o2)SC1=S	none
C=CCc1cccc(OC)c1OCCOCCNCCO	none
O=C(O)c1ccc(NC2=C(Cl)C(=O)c3ccccc3C2=O)cc1	TRPC4 inh -5
CN(C)CCCN(C(=O)c1ccc2c(c1)CCCC2)c1nc2cc3c(cc2s1)OCO3	none
Cc1ccc(-c2c[n+](CC(=O)Nc3nc(-c4ccc(F)cc4)cs3)c3n2CCC3)cc1	TRPC4 inh -6
CC(C)S(=O)(=O)c1csc(NC(=O)Nc2cc(Cl)ccc2Cl)c1Cl	none
Cc1ccc(C(=O)NC(=S)NNC(=O)c2ccccc2[N+](=O)[O-])cc1	TRPC4 agonist 53
CN1CCN(CC#CCn2c3ccccc3c3ccccc32)CC1	TRPC4 potent 16
CCCOc1ccc(Br)cc1/C=N/O	TRPC4 inh -6
CN(C)CCNC(=O)c1cc2sc3ccccc3c2s1	TRPC4 potent 10
O=c1[nH]c2ccccc2c(O)c1-c1cc2ccccc2oc1=O	none
CCn1nc(C)c(CN2CCCC(CO)(Cc3cccc(Cl)c3)C2)c1C (stereo not given)	TRPC4 inh -6
CCC(C)NC(=O)c1ccccc1-c1nc2ccccc2[nH]1 (stereo not given)	none
Cc1csc2c(N3CCN(C(=O)Nc4ccc(OC(F)(F)F)cc4)CC3)ncnc12	TRPC4 agonist 98
CC(=O)c1ccc(NC(=O)CCC(=O)N2CC(C)Oc3ccc(C)cc32)cc1 (stereo not given)	none
COc1ccc(S(=O)(=O)N2CCc3cc4c(cc3C2C)OCCCO4)cc1 (stereo not given)	none
CCOCCCn1c(=N)c(C(=O)NCc2ccc3c(c2)OCO3)cc2c(=O)n3ccccc3nc21	TRPC6 inh -5.87
Cc1ccc(NC(=O)CSc2nnc(C3CC3)n2CC2CCCO2)cc1C (stereo not given)	none
CN(C)S(=O)(=O)c1cccc(NC(=O)CN2C(=O)NC(CCc3ccccc3)C2=O)c1 (stereo not given)	none
Cc1c(Cl)ccc(S(=O)(=O)NCCCn2ccnc2)c1Cl	TRPC4 agonist 50
CC(C)OC(=O)c1c2nc3ccccc3nc2n2c1[nH]c(=O)c1ccccc12	TRPC4 potent 10
CCCn1c(NC(=O)c2ccc(Cl)c(S(=O)(=O)N3CCCC3)c2)nc2ccccc21	TRPC4 potent 32, TRPC4 inh -7
CCOC(=O)c1c(C)n(C)c2ccc(OCC(O)CN3CCN(C)CC3)cc12 (stereo not given)	none
O=c1[nH]c(C2CCN(S(=O)(=O)c3ccc(C(F)(F)F)cc3)CC2)nc2c1nnn2Cc1ccccc1	none
C=CCn1c(COc2ccccc2F)nnc1SCC(=O)c1c[nH]c2ccccc12	none
O=C(CCC1CCCC1)c1c(O)c2ccccc2oc1=O	TRPC4 agonist 193
Cc1ccc(C2=NN(CCC(=O)NC3CCCC3)C(=O)CC2)cc1	none

Source: PubChem (Johns Hopkins Ion Channel Center)
